According to ChEMBL document CHEMBL1765045, “Fine-tuning the selectivity of aldosterone synthase inhibitors: structure-activity and structure-selectivity insights from studies of heteroaryl substituted 1,2,5,6-tetrahydropyrrolo[3,2,1-ij]quinolin-4-one derivatives” (J Med Chem, 2011):

What was measured:
[1] = biological target: T1, Cytochrome P450 11B1, mitochondrial (Homo sapiens, UniProt P15538); assay: Inhibition of human CYP11B1 expressed in hamster V79 MZh cells assessed as conversion of [4-14C]-11-deoxycorticosterone substrate by HPTLC assay; assay type: cell-based
T1 sequence (P15538 whole entry): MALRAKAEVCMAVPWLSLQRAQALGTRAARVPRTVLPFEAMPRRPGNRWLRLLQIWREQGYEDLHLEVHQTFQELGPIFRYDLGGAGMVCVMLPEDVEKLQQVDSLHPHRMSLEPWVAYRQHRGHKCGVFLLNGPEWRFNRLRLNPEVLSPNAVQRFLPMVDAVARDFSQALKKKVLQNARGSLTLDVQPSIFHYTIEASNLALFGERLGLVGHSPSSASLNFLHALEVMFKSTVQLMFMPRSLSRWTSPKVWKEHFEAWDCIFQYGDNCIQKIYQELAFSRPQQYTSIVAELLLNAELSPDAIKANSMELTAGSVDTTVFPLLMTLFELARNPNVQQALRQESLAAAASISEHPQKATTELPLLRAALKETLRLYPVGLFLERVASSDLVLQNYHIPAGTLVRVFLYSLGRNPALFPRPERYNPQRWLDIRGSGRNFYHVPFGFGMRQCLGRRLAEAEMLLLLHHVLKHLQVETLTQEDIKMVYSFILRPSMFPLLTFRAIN
Outline: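 V79 MZh hamster fibroblasts stably expressing human CYP11B1 or CYP11B2 incubated with [4-14C]-11-deoxycorticosterone, 100 nM, plus inhibitor at ≥3 concentrations. Reaction stopped with ethyl acetate, steroids extracted into the organic phase, and substrate conversion quantified by HPTLC with phosphoimaging. IC50 is the mean of at least three experiments.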

CYP3A4 = CYP3A4 (Homo sapiens, UniProt P08684); assay: Inhibition of human CYP3A4 expressed in baculovirus-infected insect microsomes at 10 uM; assay type: ADME, Microsome
Outline: (§1)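 Recombinant human CYP1A2, 2B6, 2C9, 2C19, 2D6 or 3A4 in baculovirus-infected insect microsomes (Supersomes), run per manufacturer's protocol. Inhibitor at 1 and 10 μM; percent inhibition is the mean of two experiments.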

CYP2C19 [2] = biological target: T2, CYP2C19 (Homo sapiens, UniProt P33261); assay: Inhibition of human CYP2C19 expressed in baculovirus-infected insect microsomes at 10 uM; assay type: ADME, Microsome; outline: as §1
CYP2C19 [3] = biological target: T2, CYP2C19; assay: Inhibition of human CYP2C19 expressed in baculovirus-infected insect microsomes at 1 uM; assay type: ADME, Microsome; outline: as §1
CYP2C9 [4] = biological target: T3, CYP2C9 (Homo sapiens, UniProt P11712); assay: Inhibition of human CYP2C9 expressed in baculovirus-infected insect microsomes at 10 uM; assay type: ADME, Microsome; outline: as §1
CYP2C9 [5] = biological target: T3, CYP2C9; assay: Inhibition of human CYP2C9 expressed in baculovirus-infected insect microsomes at 1 uM; assay type: ADME, Microsome; outline: as §1
CYP2B6 [6] = biological target: T4, CYP2B6 (Homo sapiens, UniProt P20813); assay: Inhibition of human CYP2B6 expressed in baculovirus-infected insect microsomes at 10 uM; assay type: ADME, Microsome; outline: as §1
T4 sequence (P20813 whole entry): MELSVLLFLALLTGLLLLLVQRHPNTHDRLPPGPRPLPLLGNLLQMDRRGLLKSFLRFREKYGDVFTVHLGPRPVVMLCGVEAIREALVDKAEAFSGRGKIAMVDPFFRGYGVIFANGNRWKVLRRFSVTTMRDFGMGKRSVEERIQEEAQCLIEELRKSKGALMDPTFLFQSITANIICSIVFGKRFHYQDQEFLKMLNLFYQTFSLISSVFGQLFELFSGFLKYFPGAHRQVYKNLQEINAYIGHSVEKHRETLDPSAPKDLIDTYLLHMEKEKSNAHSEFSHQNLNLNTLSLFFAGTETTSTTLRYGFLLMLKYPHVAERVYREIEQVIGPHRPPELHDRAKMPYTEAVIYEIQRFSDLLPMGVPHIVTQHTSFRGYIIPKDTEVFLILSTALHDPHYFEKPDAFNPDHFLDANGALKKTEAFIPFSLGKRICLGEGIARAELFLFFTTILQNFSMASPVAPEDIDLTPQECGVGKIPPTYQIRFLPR

CYP2B6 [7] = biological target: T4, CYP2B6; assay: Inhibition of human CYP2B6 expressed in baculovirus-infected insect microsomes at 1 uM; assay type: ADME, Microsome; outline: as §1
CYP1A2 [8] = biological target: T5, CYP1A2 (Homo sapiens, UniProt P05177); assay: Inhibition of human CYP1A2 expressed in baculovirus-infected insect microsomes at 10 uM; assay type: ADME, Microsome; outline: as §1
T5 sequence (P05177 whole entry): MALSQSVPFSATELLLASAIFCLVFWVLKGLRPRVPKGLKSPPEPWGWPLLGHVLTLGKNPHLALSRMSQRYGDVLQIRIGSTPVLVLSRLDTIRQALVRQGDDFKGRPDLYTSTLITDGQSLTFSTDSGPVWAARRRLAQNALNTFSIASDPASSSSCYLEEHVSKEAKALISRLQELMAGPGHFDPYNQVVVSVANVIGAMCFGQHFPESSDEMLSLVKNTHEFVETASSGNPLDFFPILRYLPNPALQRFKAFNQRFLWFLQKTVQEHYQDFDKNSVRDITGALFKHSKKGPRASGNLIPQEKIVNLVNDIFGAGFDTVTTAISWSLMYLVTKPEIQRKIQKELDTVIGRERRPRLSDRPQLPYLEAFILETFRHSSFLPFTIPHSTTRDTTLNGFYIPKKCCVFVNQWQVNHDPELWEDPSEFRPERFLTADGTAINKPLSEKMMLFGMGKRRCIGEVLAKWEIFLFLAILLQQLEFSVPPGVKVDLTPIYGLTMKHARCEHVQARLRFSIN

CYP1A2 [9] = biological target: T5, CYP1A2; assay: Inhibition of human CYP1A2 expressed in baculovirus-infected insect microsomes at 1 uM; assay type: ADME, Microsome; outline: as §1
CYP17 = biological target: T6, CYP17 (Homo sapiens, UniProt P05093); assay: Inhibition of human CYP17 expressed in Escherichia coli using progesterone substrate at 2 uM; conditions: recombinant human CYP17 expressed in Escherichia coli, probe progesterone
T6 sequence (P05093 whole entry): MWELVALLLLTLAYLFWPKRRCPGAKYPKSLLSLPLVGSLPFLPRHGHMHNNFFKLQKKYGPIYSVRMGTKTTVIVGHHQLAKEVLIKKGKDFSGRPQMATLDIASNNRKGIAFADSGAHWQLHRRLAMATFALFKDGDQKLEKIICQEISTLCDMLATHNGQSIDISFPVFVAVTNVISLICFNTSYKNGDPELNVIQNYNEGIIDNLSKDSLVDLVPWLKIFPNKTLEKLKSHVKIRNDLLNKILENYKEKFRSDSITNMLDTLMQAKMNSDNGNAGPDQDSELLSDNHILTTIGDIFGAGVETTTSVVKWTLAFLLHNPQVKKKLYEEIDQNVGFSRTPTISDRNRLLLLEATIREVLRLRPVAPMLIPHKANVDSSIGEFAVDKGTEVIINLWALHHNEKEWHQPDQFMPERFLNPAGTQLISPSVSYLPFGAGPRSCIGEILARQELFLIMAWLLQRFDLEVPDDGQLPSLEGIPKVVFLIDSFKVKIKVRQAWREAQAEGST
Outline: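 50000g sediment of E. coli homogenate recombinantly expressing human CYP17. Progesterone substrate at 25 μM, inhibitor tested at 2 μM.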

CYP2D6 = CYP2D6 (Homo sapiens, UniProt P10635); assay: Inhibition of human CYP2D6 expressed in baculovirus-infected insect microsomes at 10 uM; assay type: ADME, Microsome; outline: as §1
Chain of CYP2D6 (P10635 whole entry): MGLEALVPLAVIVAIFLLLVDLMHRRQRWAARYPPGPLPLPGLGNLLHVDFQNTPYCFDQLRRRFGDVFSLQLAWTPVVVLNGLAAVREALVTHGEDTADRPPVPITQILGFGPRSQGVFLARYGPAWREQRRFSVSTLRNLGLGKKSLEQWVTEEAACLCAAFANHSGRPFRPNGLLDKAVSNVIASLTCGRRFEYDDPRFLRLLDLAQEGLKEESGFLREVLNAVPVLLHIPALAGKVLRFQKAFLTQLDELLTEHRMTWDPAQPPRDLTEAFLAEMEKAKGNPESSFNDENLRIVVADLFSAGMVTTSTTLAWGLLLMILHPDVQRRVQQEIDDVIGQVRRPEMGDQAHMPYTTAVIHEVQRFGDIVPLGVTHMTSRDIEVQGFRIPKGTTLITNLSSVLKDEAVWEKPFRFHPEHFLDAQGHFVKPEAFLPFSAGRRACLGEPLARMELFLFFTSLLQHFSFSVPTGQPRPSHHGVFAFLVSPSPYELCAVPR

Chain of CYP3A4 (P08684 whole entry): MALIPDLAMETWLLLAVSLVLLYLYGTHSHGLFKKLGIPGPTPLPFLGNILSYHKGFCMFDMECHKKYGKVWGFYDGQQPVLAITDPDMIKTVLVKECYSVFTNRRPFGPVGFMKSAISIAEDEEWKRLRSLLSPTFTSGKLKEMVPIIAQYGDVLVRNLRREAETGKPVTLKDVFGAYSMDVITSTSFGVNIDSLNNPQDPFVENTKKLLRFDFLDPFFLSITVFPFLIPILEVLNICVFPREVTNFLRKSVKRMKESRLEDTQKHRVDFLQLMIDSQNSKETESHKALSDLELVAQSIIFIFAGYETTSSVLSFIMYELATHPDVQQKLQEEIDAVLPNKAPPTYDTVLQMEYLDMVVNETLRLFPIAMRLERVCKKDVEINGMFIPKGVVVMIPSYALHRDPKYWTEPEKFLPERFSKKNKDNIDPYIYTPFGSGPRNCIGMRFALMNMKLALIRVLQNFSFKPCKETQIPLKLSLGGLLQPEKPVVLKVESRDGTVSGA
T3 sequence (P11712 whole entry): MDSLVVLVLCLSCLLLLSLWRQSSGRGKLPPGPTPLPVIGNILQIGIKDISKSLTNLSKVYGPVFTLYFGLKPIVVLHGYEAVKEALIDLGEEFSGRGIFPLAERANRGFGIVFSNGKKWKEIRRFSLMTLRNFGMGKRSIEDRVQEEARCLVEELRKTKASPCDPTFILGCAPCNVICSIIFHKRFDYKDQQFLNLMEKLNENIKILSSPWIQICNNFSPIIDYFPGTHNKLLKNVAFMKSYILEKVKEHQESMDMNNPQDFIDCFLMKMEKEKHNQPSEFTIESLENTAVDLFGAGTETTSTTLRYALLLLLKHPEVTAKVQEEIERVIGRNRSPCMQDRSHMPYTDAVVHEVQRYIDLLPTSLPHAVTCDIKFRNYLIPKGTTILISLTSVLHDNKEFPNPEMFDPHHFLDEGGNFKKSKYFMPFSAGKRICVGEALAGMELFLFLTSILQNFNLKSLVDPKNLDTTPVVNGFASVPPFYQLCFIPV
T2 sequence (P33261 whole entry): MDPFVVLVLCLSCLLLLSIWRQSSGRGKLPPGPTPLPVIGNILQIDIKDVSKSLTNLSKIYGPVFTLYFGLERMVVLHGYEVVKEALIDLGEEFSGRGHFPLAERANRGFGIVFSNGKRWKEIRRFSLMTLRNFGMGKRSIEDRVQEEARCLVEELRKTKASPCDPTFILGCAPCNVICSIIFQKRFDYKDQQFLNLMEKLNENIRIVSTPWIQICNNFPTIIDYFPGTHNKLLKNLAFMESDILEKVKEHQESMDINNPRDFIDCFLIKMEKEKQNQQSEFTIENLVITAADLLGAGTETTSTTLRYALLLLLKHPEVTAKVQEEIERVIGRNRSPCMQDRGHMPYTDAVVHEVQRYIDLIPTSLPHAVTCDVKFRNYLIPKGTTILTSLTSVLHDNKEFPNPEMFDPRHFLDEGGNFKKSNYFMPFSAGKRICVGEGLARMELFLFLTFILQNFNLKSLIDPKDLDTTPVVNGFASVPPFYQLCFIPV

| IC50 [1] [nM] | inhibition at 10 µM (CYP3A4) [%] | inhibition at 10 µM (CYP2C19 [2]) [%] | inhibition at 1 µM (CYP2C19 [3]) [%] | inhibition at 10 µM (CYP2C9 [4]) [%] | inhibition at 1 µM (CYP2C9 [5]) [%] | inhibition at 10 µM (CYP2B6 [6]) [%] | inhibition at 1 µM (CYP2B6 [7]) [%] | inhibition at 10 µM (CYP1A2 [8]) [%] | inhibition at 1 µM (CYP1A2 [9]) [%] | inhibition at 2 µM (CYP17) [%] | inhibition at 10 µM (CYP2D6) [%] | SMILES |
| --- | --- | --- | --- | --- | --- | --- | --- | --- | --- | --- | --- | --- |
| 2300 | 21 | 44 | 8 | 40 | 19 | 36 | 27 | 83 | 41 | 6 |  | O=C1CCc2cc(-c3cccnc3)cc3c2N1CCC3 |
| 247 | 19 | 30 | 7 | 42 | 23 | 8 | < 5 | 72 | 37 | < 5 | 13 | COc1cncc(-c2cc3c4c(c2)CCN4C(=O)CC3)c1 |
| 715 | < 5 | < 5 | < 5 | 41 | 6 | < 5 | < 5 | 43 | 8 | 6 | < 5 | O=C1CCc2cc(-c3cccnc3)cc3c2N1CC3 |
| 490 | 43 | 21 |  | 79 | 39 | 13 | < 5 | 38 | 9 | 7 | 9 | O=C1CCc2cc(-c3cncc(-c4cccc(F)c4)c3)cc3c2N1CC3 |
